Calls of active or inactive are those of the source. The calls are words filed in the database; no cut-off is given here.
Experiments:
4T1 [1] = assay: Antitumor activity against mouse 4T1 cells implanted in BALB/c mouse assessed as decrease in tumor MMP2 expression level at 5.7 mg/kg,iv administrated once per week for 4 weeks in presence of compound 5b by western blot assay; type: functional, organism-based
Summary of the method: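 4T1 cells injected into mammary fat pads of BALB/c mice. Saline vehicle or test article given iv once weekly for 4 weeks. Spleen, lung and tumor lysates immunoblotted for MMP2/MMP9 with β-actin as loading control. Bands averaged over five mice per group, representative of two independent experiments.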

4T1 [2] = assay: Antitumor activity against mouse 4T1 cells implanted in BALB/c mouse assessed as increase in tumor NOD1 expression level at 5.7 mg/kg,iv administrated once per week for 4 weeks in presence of MDA-205 by western blot assay; type: functional, organism-based
Summary of the method: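 Tumour-bearing BALB/c mice (4T1 cells into mammary fat pad) given iv saline vehicle or test agents once weekly for 4 weeks. Tumours excised and probed by western blot for MMP9, MMP2 and NOD1, β-actin as loading control. Bands averaged over five mice per group; representative of two independent experiments.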

4T1 [3] = assay: Antitumor activity against mouse 4T1 cells implanted in BALB/c mouse assessed as decrease in lung metastasis at 5.7 mg/kg,iv administrated once per week for 4 weeks in presence of compound 5b by H and E staining based assay; type: functional, organism-based
Summary of the method: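 BALB/c mice bearing orthotopic mammary fat pad 4T1 tumors, dosed iv weekly for 4 weeks with saline vehicle as control. Lung sections stained with hematoxylin and eosin and examined by light microscopy at 40× for metastasis, inflammatory infiltration and alveolar wall thickening.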

4T1 [4] = assay: Antitumor activity against mouse 4T1 cells xenografted with BALB/c mouse assessed as inhibition of tumor growth at 5.7 mg/kg,iv in presence of compound 6 administrated once per week for 4 weeks; type: functional; conditions: 4T1, 672 h
Summary of the method: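 4T1 cells injected into mammary fat pads of BALB/c mice. Dosing iv once per week for 4 weeks, saline vehicle; single-agent arms were given alone or with the peptide component (5b or 6). Endpoints were body weight, tumour volume, tumour weight, lung metastatic nodule count and lung metastasis score. Mean ± SEM, n = 10; ANOVA and Student's t test.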

[5] = Toxicity in BALB/c mouse injected with mouse 4T1 cells assessed as body weight loss at 5.7 mg/kg,iv in presence of compound 6 administrated once per week for 4 weeks; type: organism-based; conditions: in vivo, 672 h
4T1 [6] = assay: Antitumor activity against mouse 4T1 cells implanted in BALB/c mouse assessed as decrease in serum TIMP-1 level at 5.7 mg/kg,iv administrated once per week for 4 weeks by ELISA; type: functional, organism-based
[7] = MRT in mouse tumor implanted with mouse 4T1 cells at 5.7 mg/kg,iv measured upto 72 hrs; type: ADME, organism-based, Neoplasm
4T1 [8] = assay: Antitumor activity against mouse 4T1 cells xenografted with BALB/c mouse assessed as decrease in tumor weight at 10 mg/kg,iv administrated once per week for 4 weeks; type: functional, organism-based
Summary of the method: (§1)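 4T1 cells injected into the mammary fat pad of BALB/c mice; iv saline vehicle or 5, 10 or 20 mg/kg once weekly for 4 weeks; body weight, tumour volume, tumour weight, lung metastatic nodule count and metastasis score recorded; n = 10, mean ± SEM, ANOVA and Student's t test.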

[9] = Toxicity in BALB/c mouse xenografted with human MDA-MB-231 cells assessed as body weight loss at 10 mg/kg,iv administrated once per week for 3 weeks; type: organism-based; conditions: in vivo, 504 h
4T1 [10] = assay: Antitumor activity against mouse 4T1 cells xenografted with BALB/c mouse assessed as decrease in lung metastasis at 10 mg/kg,iv administrated once per week for 4 weeks; type: functional, organism-based; summary of the method: as §1
[11] = Cmax in male Beagle dog at 1 mg/kg,iv measured upto 24 hrs; type: ADME, organism-based, Canis lupus familiaris; parameters: dose 1 mg/kg, time < 24 hrs, route iv; conditions: in vivo
Summary of the method: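 Beagle dogs were given a single iv infusion at 1, 2 or 4 mg/kg. Plasma parent drug and released docetaxel were followed over time. Cmax, Tmax, AUC, MRT, t1/2, CL and Vss were reported by sex and for all dogs combined.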

[12] = AUC (0-t) in male Beagle dog at 2 mg/kg,iv measured upto 24 hrs; type: ADME, organism-based, Canis lupus familiaris; parameters: dose 2 mg/kg, time < 24 hrs, route iv; conditions: in vivo
Summary of the method: (§2)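 Single iv dose: rats 2, 4 or 8 mg/kg by intravenous injection; Beagle dogs 1, 2 or 4 mg/kg by intravenous infusion. Plasma concentration–time data were analysed by sex and pooled. Reported parameters: Cmax, Tmax, AUC0−t, AUC0−∞, MRT0−∞, t1/2, CL, Vss, given as mean ± SD.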

[13] = AUC (0-t) in male rat at 8 mg/kg,iv measured upto 24 hrs; type: ADME, organism-based; parameters: time < 24 hrs, dose 8 mg/kg, route iv; conditions: in vivo; summary of the method: as §2
[14] = AUC (0-t) in male Beagle dog at 1 mg/kg,iv measured upto 24 hrs; type: ADME, organism-based, Canis lupus familiaris; parameters: dose 1 mg/kg, time < 24 hrs, route iv; conditions: in vivo; summary of the method: as §2
[15] = Drug distribution in rat adrenal gland at 4 mg/kg,iv measured by 0.25 hrs; type: ADME, organism-based; conditions: in vivo
Summary of the method: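 Rats received 4 mg/kg iv. Parent drug and released docetaxel were assayed in tissues and plasma from the first sampling at 0.25 h to 24 h. The lower limit of quantitation was 200 ng/g.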

[16] = AUC (0-infinity) in rat at 4 mg/kg,iv measured upto 24 hrs; type: ADME, organism-based; parameters: dose 4 mg/kg, time < 24 hrs, route iv; conditions: in vivo; summary of the method: as §2
[17] = Tmax in female rat at 4 mg/kg,iv measured upto 24 hrs; type: ADME, organism-based; conditions: in vivo
[18] = Clearance in rat at 4 mg/kg,iv measured upto 24 hrs; type: ADME, organism-based; conditions: in vivo
Summary of the method: (§3)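 Rats were given a single iv injection at 2, 4 or 8 mg/kg. Plasma parent drug and released docetaxel were followed over time. Cmax, Tmax, AUC, MRT, t1/2, CL and Vss were reported for males, females and all animals combined.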

4T1 [19] = assay: Antitumor activity against mouse 4T1 cells implanted in BALB/c mouse assessed as decrease in spleen MDSC cells at 20 mg/kg,iv measured after 28 days (reference value: 38%); type: functional; parameters: scale not given: the % may be the effect or the level left; conditions: time 28 day
[20] = Tmax in Beagle dog at 4 mg/kg,iv measured upto 24 hrs; type: ADME, organism-based, Canis lupus familiaris; conditions: in vivo
[21] = AUC (0-t) in female Beagle dog at 2 mg/kg,iv measured upto 24 hrs; type: ADME, organism-based, Canis lupus familiaris; parameters: dose 2 mg/kg, time < 24 hrs, route iv; conditions: in vivo; summary of the method: as §2
[22] = AUC (0-t) in rat at 4 mg/kg,iv measured upto 24 hrs; type: ADME, organism-based; parameters: time < 24 hrs, dose 4 mg/kg, route iv; conditions: in vivo; summary of the method: as §2
[23] = MRT (0 to infinity) in female rat at 2 mg/kg,iv measured upto 24 hrs; type: ADME, organism-based; conditions: in vivo
4T1 [24] = assay: Antitumor activity against mouse 4T1 cells implanted in BALB/c mouse assessed as decrease in serum TIMP-1 level at 5 mg/kg,iv administrated once per week for 4 weeks by ELISA; type: functional, organism-based
Summary of the method: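 4T1 fat-pad model in BALB/c mice, iv 5–20 mg/kg once weekly for 4 weeks, with vehicle and naive groups; serum MMP9, TIMP-1, IL-6 and S100A9 measured by mouse ELISA kits.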

[25] = Stability in rat plasma assessed as compound remaining at 1 uM incubated for 6 hrs; type: ADME, cell-free
[26] = Cmax in female rat at 8 mg/kg,iv measured upto 24 hrs; type: ADME, organism-based; parameters: time < 24 hrs, dose 8 mg/kg, route iv; conditions: in vivo; summary of the method: as §3
[27] = Half life in male Beagle dog at 1 mg/kg,iv measured upto 24 hrs; type: ADME, organism-based, Canis lupus familiaris; conditions: in vivo
[28] = Toxicity in Beagle dog assessed as effect on respiratory intensity at 1 to 4 mg/kg,iv; type: organism-based, Canis lupus familiaris; conditions: in vivo, dose 1-4 mg/kg
[29] = Drug excretion in rat feces at 4 mg/kg,iv measured upto 72 hrs; type: ADME, organism-based; conditions: faeces, read-out: Drug excretion
4T1 [30] = assay: Synergistic antitumor activity against mouse 4T1 cells xenografted with BALB/c mouse assessed as decrease in tumor weight at 10 mg/kg,iv administrated in combination with doxorubicin once per week for 4 weeks; type: functional, organism-based

For `CC(=O)O[C@@]12CO[C@@H]1C[C@H](O)[C@@]1(C)C(=O)[C@H](O)C3=C(C)[C@@H](OC(=O)[C@H](O)[C@@H](NC(=O)OC(C)(C)C)c4ccccc4)C[C@@](O)([C@@H](OC(=O)c4ccccc4)[C@H]21)C3(C)C` [DOCETAXEL ANHYDROUS], the Activity (4T1 [1]) was “inactive”, the Activity (4T1 [2]) was “inactive” and the Activity (4T1 [3]) was “Active”. The inhibition in vivo at 5.7 mg/kg (4T1 [4]) was 15.4%, the Activity [5] was “Non-Toxic” and the Activity (4T1 [6]) was “Active”. It also gave an MRT [7] of 73.3 h.
In the case of `CC(=O)O[C@@]12CO[C@@H]1C[C@H](O)[C@@]1(C)C(=O)[C@H](O)C3=C(C)[C@@H](OC(=O)[C@H](OC(=O)CCC(=O)NCCCC[C@H](NC(=O)CC[C@@H](NC(=O)[C@H](C)NC(=O)/C=C/c4ccc(F)cc4Cl)C(N)=O)C(=O)O)[C@@H](NC(=O)OC(C)(C)C)c4ccccc4)C[C@@](O)([C@@H](OC(=O)c4ccccc4)[C@H]21)C3(C)C`, the Activity (4T1 [8]) was “Active”, the Activity [9] was “Non-Toxic” and the Activity (4T1 [10]) was “Active”. For the same compound, the Cmax [11] was 3740 ng/mL, the AUC(0-t) at 24 h [12] was 4840 ng·h/mL and the AUC(0-t) at 24 h [13] was 52300 ng·h/mL. The AUC(0-t) at 24 h [14] was 1590 ng·h/mL, the Drug uptake [15] was “Active” and the AUC(0-inf) [16] was 16900 ng·h/mL. It also gave a Tmax [17] of 4.98 min, a clearance [18] of 4.21 mL/min/kg and an Activity (4T1 [19]) of 10.1%. It also gave a Tmax [20] of 30 min, an AUC(0-t) at 24 h [21] of 6970 ng·h/mL and an AUC(0-t) at 24 h [22] of 16900 ng·h/mL. The MRT inf [23] was 8.64 min, the Activity (4T1 [24]) was “Active” and the Stability [25] was “Stable”. For the same compound, the Cmax [26] was 62500 ng/mL, the half-life [27] was 13.6 min and the Activity [28] was “Non-Toxic”. The dose excreted at 72 h [29] was 69.9% and the Activity (4T1 [30]) was “Active”.

— ChEMBL document CHEMBL5252546, “Salutaxel, a Conjugate of Docetaxel and a Muramyl Dipeptide (MDP) Analogue, Acts as Multifunctional Prodrug That Inhibits Tumor Growth and Metastasis” (J Med Chem, 2018)
